From paper PMC2901243 (Nuclear medicine and biology, 2010)

Target: SSTR2 (Rattus norvegicus, UniProt P30680)
Format: binding
Settings: Re-cyclized analogues, in vitro, AR42J cells
How it was run: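 Trypsinized rat AR42J pancreatic carcinoma cells, 2 × 10⁶/well in RPMI 1640, were incubated 2 h at 37 °C (5% CO₂) with HPLC-purified ¹¹¹In-DOTA-TIDE (0.2 μCi/well) and test compound at 10⁻⁴ to 10⁻¹³ M, in triplicate. Cells were pelleted, washed three times with 4 °C medium, and counted for γ radioactivity. IC₅₀ was taken from sigmoidal fits of % bound tracer vs log concentration.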

SSTR2, sequence (P30680 whole entry): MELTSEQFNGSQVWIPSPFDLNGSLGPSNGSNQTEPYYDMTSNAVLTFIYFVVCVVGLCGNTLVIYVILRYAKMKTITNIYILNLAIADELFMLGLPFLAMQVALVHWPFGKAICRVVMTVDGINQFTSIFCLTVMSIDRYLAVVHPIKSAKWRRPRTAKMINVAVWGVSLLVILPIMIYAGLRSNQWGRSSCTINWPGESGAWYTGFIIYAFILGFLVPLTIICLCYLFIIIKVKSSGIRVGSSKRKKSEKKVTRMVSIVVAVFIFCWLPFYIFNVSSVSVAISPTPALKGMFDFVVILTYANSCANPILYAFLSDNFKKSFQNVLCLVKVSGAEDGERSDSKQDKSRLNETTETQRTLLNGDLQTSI

Ac-Cys-Cys-Tyr-DTrp-Lys-Thr-Cys-Thr(OH) [analogue 4]
affinity toward somatostatin subtype 2 receptors (in words): moderate affinity
